# Measurements published in ChEMBL document CHEMBL4715822, “Structure-based lead optimization to improve antiviral potency and ADMET properties of phenyl-1H-pyrrole-carboxamide entry inhibitors targeted to HIV-1 gp120” (Eur J Med Chem, 2018).
# pIC50: −log10 of the molar value.
# Key:
# [1] = tested on: Human immunodeficiency virus 1; assay: Antiviral activity against pseudovirus HIV-1 HXB-2 harboring Env M434I/I595F double mutant infected in human U87.CD4.CXCR4 cells assessed as reduction in viral infection pretreated for 30 mins before viral infection and measured after 3 days by luciferase based assay; format: functional, cell-based, M:B_HXB2R
# In short: (§1)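 Pseudoviruses made in HEK293T by co-transfecting an Env-deleted backbone (pSG3Δenv or pNL4-3.Luc.R-.E-) with an HXB-2 Env plasmid carrying single or double substitutions; Env sequences confirmed by sequencing. Virus pretreated 30 min with graded compound, added to U87-CD4-CXCR4 cells (1 × 10⁴/well, plated overnight), incubated 3 days. Cells lysed, luciferase measured, IC50 calculated.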
# [2] = tested on: Human immunodeficiency virus 1; assay: Antiviral activity against clinical isolate HIV-1 93RW034 infected in human PBMC cells assessed as reduction in viral transmission to TZM-bl cells pretreated for 1 hr before viral transmission and further incubated for 48 hrs by luciferase based assay; format: functional, organism-based; details: Human immunodeficiency virus 1, 93RW034, PBMC
# [3] = tested on: Human immunodeficiency virus 1; assay: Antiviral activity against pseudovirus HIV-1 HXB-2 harboring Env N425K mutant infected in human U87.CD4.CXCR4 cells assessed as reduction in viral infection pretreated for 30 mins before viral infection and measured after 3 days by luciferase based assay; format: functional, cell-based, M:B_HXB2R; in short: as §1
# [4] = tested on: Human immunodeficiency virus 1; assay: Antiviral activity against pseudovirus HIV-1 HXB-2 harboring Env S375H mutant infected in human U87.CD4.CXCR4 cells assessed as reduction in viral infection pretreated for 30 mins before viral infection and measured after 3 days by luciferase based assay; format: functional, cell-based, M:B_HXB2R; in short: as §1
# [5] = tested on: Human immunodeficiency virus 1; assay: Antiviral activity against clinical isolate HIV-1 BCF01 infected in human PBMC cells assessed as reduction in viral transmission to TZM-bl cells pretreated for 1 hr before viral transmission and further incubated for 48 hrs by luciferase based assay; format: functional, cell-based; details: Human immunodeficiency virus 1, BCF01, PBMC
# In short: (§2)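 PBMC from healthy HIV-negative donors infected with replication-competent virus in the presence of 30 μg/ml DEAE-dextran. On day 4 post-infection, cells washed free of virus and counted. 2 × 10⁴ infected PBMC/well pretreated with escalating compound for 1 h at 37 °C, then co-cultured 48 h with TZM-bl targets (10⁴/well, plated 24 h before). TZM-bl lysed, luciferase read, IC50 calculated.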
# [6] = tested on: Human immunodeficiency virus 1; assay: Antiviral activity against clinical isolate HIV-1 93BR019 infected in human PBMC cells assessed as reduction in viral transmission to TZM-bl cells pretreated for 1 hr before viral transmission and further incubated for 48 hrs by luciferase based assay; format: functional, cell-based; details: Human immunodeficiency virus 1, 93BR019, PBMC
# [7] = Apparent permeability across basolateral to apical side in human Caco2 cells incubated for 2 hrs by LC-MS/MS analysis; format: ADME, cell-based, Caco-2; details: caco-2, 2 h
# In short: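 Caco-2 monolayers grown three weeks to differentiate; compound in transport buffer pH 7.4 (glucose, 10 mM HEPES, HBSS) added apical (A-B) or basal (B-A) side, with or without 100 μM verapamil; 2 h incubation, both sides sampled. Lucifer yellow 100 μM on A side checks integrity (≤2% transport). Papp = (dQ/dt)/(C0 × A); efflux ratio = Papp(B→A)/Papp(A→B).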
# [8] = tested on: Human immunodeficiency virus 1; assay: Antiviral activity against Laboratory adapted HIV-1 LA1 infected in human PBMC cells assessed as reduction in viral transmission to TZM-bl cells pretreated for 1 hr before viral transmission and further incubated for 48 hrs by luciferase based assay; format: functional, organism-based; details: Human immunodeficiency virus 1, LA1, PBMC; in short: as §2
# [9] = Solubility in 2 % DMSO at pH 7.4 at 500 uM incubated for 90 mins in shaker by spectrophotometry; format: physicochemical
# In short: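 DMSO stock diluted to 500 μM in universal aqueous buffer pH 7.4 with 2 or 5% DMSO final; quadruplicate, 90 min shaking at room temperature in filter plate, vacuum filtered; filtrate in 20% acetonitrile read by UV absorbance at six wavelengths. Filtrate/standard ratio binned as ~500, 100–500 or <100 μM.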
# [10] = tested on: Human immunodeficiency virus 1; assay: Antiviral activity against clinical isolate HIV-1 CMU02 infected in human PBMC cells assessed as reduction in viral transmission to TZM-bl cells pretreated for 1 hr before viral transmission and further incubated for 48 hrs by luciferase based assay; format: functional, cell-based; details: Human immunodeficiency virus 1, CMU02, PBMC
structure (smiles),measurement,setting,value
COc1cnc(-n2cnc(C)n2)c2[nH]cc(C(=O)C(=O)N3CCN(C(=O)c4ccccc4)CC3)c12,pIC50,[1],8.10
same,pIC50,[2],7.00
same,pIC50,[3],8.10
same,pIC50,[4],< 6.00
same,pIC50,[5],< 5.22
same,pIC50,[6],7.00
same,Papp,[7],32 10^-6 cm/s
same,pIC50,[8],7.00
same,"solubility kinetic at […], 500 µM",[9],< 100 µM
same,pIC50,[10],< 5.22
